Laboratory results from ChEMBL document CHEMBL4619701, “Neutral analogs of the heat shock protein 70 (Hsp70) inhibitor, JG-98” (Bioorg Med Chem Lett, 2020).

Columns and labels:
MCF7 [1] = experiment: Antiproliferative activity against human MCF7 cells assessed as cell growth inhibition; type: functional, cell-based
CWR22R [2] = experiment: Antiproliferative activity against human 22Rv1 cells assessed as cell growth inhibition; type: functional, cell-based
PC-3 [3] = experiment: Antiproliferative activity against human PC3 cells assessed as cell growth inhibition; type: functional, cell-based
CWR22R [4] = experiment: Inhibition of HSP70 in human 22Rv1 cells assessed as reduction in c-Raf1 protein level at 0.3 to 5 uM measured after 24 hrs by Western blot analysis; type: cell-based
In short: (§1)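 22Rv1 cells were treated for 24 h at the indicated concentrations, then lysed and analysed by western blot for the named protein. Blots are representative of at least two independent experiments. Quantifications are averages of at least two independent experiments, with error bars as S.E.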

[5] = Inhibition of HSP70 in human 22Rv1 cells assessed as induction of heat shock response by measuring HSP90 level at 0.3 to 5 uM measured after 24 hrs by Western blot analysis; type: cell-based; settings: cwr22r; in short: as §1
CWR22R [6] = experiment: Inhibition of HSP70 in human 22Rv1 cells assessed as reduction in CDK4 protein level at 0.3 to 5 uM measured after 24 hrs by Western blot analysis; type: cell-based; in short: as §1
[7] = Inhibition of HSP70 in human 22Rv1 cells assessed as induction of heat shock response by measuring HSP72 level measured after 24 hrs by Western blot analysis; type: cell-based; settings: cwr22r; in short: as §1
CWR22R [8] = experiment: Potency index, ratio of JG-98 IC50 to compound IC50 for human 22Rv1 cells; type: functional
CWR22R [9] = experiment: Inhibition of HSP70 in human 22Rv1 cells assessed as reduction in Akt-1 protein level at 0.3 to 5 uM measured after 24 hrs by Western blot analysis; type: cell-based; in short: as §1
PC-3 [10] = experiment: Potency index, ratio of JG-98 IC50 to compound IC50 for human PC3 cells; type: functional
CWR22R [11] = experiment: Inhibition of HSP70 in human 22Rv1 cells assessed as reduction in HuR protein level at 0.3 to 5 uM measured after 24 hrs by Western blot analysis; type: cell-based; in short: as §1
MCF7 [12] = experiment: Potency index, ratio of JG-98 IC50 to compound IC50 for human MCF7 cells; type: functional

| SMILES | IC50 (MCF7 [1]) [µM] | IC50 (CWR22R [2]) [µM] | IC50 (PC-3 [3]) [µM] | other results |
| --- | --- | --- | --- | --- |
| c1ccc(Nc2nc(-c3nc4ccccc4s3)cs2)cc1 | 7.6 | 6.9 | 5.5 |  |
| CCn1c(=O)/c(=C2\Sc3ccc(OC)cc3N2C)s/c1=C\c1ccncc1Nc1ccccc1F | 0.13 | 0.19 | 0.1 |  |
| CCn1c(=O)/c(=C2\Sc3ccccc3N2C)s/c1=C\c1ccncc1Nc1ccccc1F | 0.33 | 0.3 | 0.36 |  |
| CCn1c(=O)/c(=C2\Sc3cc(F)ccc3N2C)s/c1=C\c1ccncc1Nc1ccccc1F | 0.23 | 0.15 | 0.26 |  |
| c1ccc(Nc2cccc(-c3nc4ccccc4s3)c2)nc1 | 13 | 13 | 4.8 |  |
| CCn1c(=O)/c(=C2\Sc3ccccc3N2C)s/c1=C\c1ccncc1Nc1ccccc1C | 0.99 | 0.47 | 1.2 |  |
| CCn1c(=O)/c(=C2\Sc3ccccc3N2C)s/c1=C\c1ccncc1Nc1cc(C)ccc1C | 1.7 | 1.8 | 2 |  |
| CCn1c(=O)/c(=C2\Sc3ccc(C)cc3N2C)s/c1=C\c1ccncc1Nc1ccccc1C | 0.4 | 0.48 | 0.33 |  |
| CCn1c(=O)/c(=C2\Sc3ccc(OC)cc3N2C)s/c1=C\c1ccncc1Nc1ccccc1Cl | 0.71 | 0.5 | 0.76 |  |
| CCc1ccc2c(c1)S/C(=c1/s/c(=C\c3ccncc3Nc3ccccc3F)n(CC)c1=O)N2C | 1.2 | 1.2 | 2.2 |  |
| CCn1c(=O)/c(=C2\Sc3ccc(C)cc3N2C)s/c1=C\c1ccncc1Nc1ccccc1Cl | 0.65 | 0.35 | 0.5 |  |
| c1ccc(Nc2nc(-c3nc4ccccc4s3)cs2)nc1 | 3.6 | 3.2 | 6.7 |  |
| CCn1c(=O)/c(=C2\Sc3cc(F)ccc3N2C)s/c1=C\c1ccncc1Nc1ccccc1Cl | 1.3 | 0.49 | 1.2 |  |
| CCn1c(=O)/c(=C2\Sc3ccccc3N2C)s/c1=C\c1ccncc1Nc1ccccc1Cl | 0.75 | 0.46 | 0.78 |  |
| CCn1c(=O)/c(=C2\Sc3ccccc3N2C)s/c1=C\c1ccncc1Nc1cc(F)ccc1F | 1.5 | 1.1 | 1.2 |  |
| COc1ccc(Cl)c(Nc2cccc(-c3nc4ccccc4s3)c2)c1 | 0.71 | 2.1 | 2.2 |  |
| CCn1c(=O)/c(=C2\Sc3cc(F)ccc3N2C)s/c1=C\c1ccncc1Nc1ccccc1C | 1.3 | 2.3 | 2.3 |  |
| CCn1c(=O)/c(=C2\Sc3ccc(OC)cc3N2C)s/c1=C\c1ccncc1Nc1ccccc1C | 0.42 | 0.41 | 0.37 |  |
| CCn1c(=O)/c(=C2\Sc3ccc(C)cc3N2C)s/c1=C\c1ccncc1Nc1ccccc1F | 0.1 | 0.15 | 0.07 | inhibition (CWR22R [4]): 50%; inhibition (INH) [5]: Not Active; inhibition (CWR22R [6]): 50%; inhibition (INH) [7]: Not Active; Ratio IC50 (CWR22R [8]): 7 - 10; inhibition (CWR22R [9]): 50%; Ratio IC50 (PC-3 [10]): 7 - 10; inhibition (CWR22R [11]): 50%; Ratio IC50 (MCF7 [12]): 7 - 10 |
